Consider ten compounds from ChEMBL document CHEMBL1158729, “Antioxidant phenolic glycosides from Moricandia arvensis” (J Nat Prod, 2005).

Converted amounts (≈) assume the structure as drawn. The source made the active and inactive calls. The rule behind the calls is not given here.

Common to all, as to assay type: functional
A short description of experiment [1]: Antioxidant activity assessed as ABTS radical scavenging activity after 15 mins by TEAC method. In short, it runs like this: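 ABTS radical cation formed from 7 mM ABTS with potassium persulfate (2.4 mM final), held 16 h dark at room temperature, then diluted with water to A734 0.700 ± 0.03. Samples in H2O-EtOH at 5-8 concentrations (0 to 20 µM final). A734 decrease read at 1, 2, 5, 10, 15 min, triplicate, with solvent blanks. Expressed as mM Trolox equivalent to 1.0 mM or 1 mg/mL sample.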

A short description of experiment [2]: Antioxidant activity assessed as reduction of […]/ferricyanide complex after 20 mins. In short, it runs like this:
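Samples (0.02-1.0 mg) in water, mixed with […] phosphate buffer pH 6.6 and 1% potassium ferricyanide, 20 min at 50 °C. Reaction stopped with 10% TCA, centrifuged, and supernatant mixed with water and 0.1% FeCl3. A700 read against blank. Means of three independent samples fitted by linear regression. IC50 taken as the concentration giving an absorbance change of 0.50. α-Tocopherol and quercetin used as standards.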

Experiment [3] has as its system Radical scavenging activity. Kind of experiment: Antioxidant activity assessed as DPPH radical scavenging activity at 15 ug/mL after 30 to 45 mins. In short, it runs like this: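 Sample added to freshly prepared 0.004% DPPH in MeOH (final-volume ratio 50:950 µL), vortexed 15 s. Absorbance at 515 nm read at room temperature after 30-45 min, once steady state was reached. Triplicate. % inhibition = (1 − As/A0) × 100 against control. α-Tocopherol and quercetin used as standards.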
For orientation: Loss of DPPH colour is used to gauge radical scavenging.

For the compound `O=C(/C=C/c1ccc(O[C@@H]2O[C@H](CO)[C@@H](O)[C@H](O)[C@H]2O)c(O)c1)O[C@@H]1O[C@H](CO)[C@@H](O)[C@H](O)[C@H]1O`, the Trolox equivalent antioxidant capacity (TEAC) in experiment [1] stood at 1.06 mM. Further, the IC50 – broadly, the midpoint of a concentration-inhibition curve – in experiment [2] was determined as 95.9 µg/mL (≈ 190 µM).
For `O=C(O[C@@H]1O[C@H](CO)[C@@H](O)[C@H](O)[C@H]1O)c1ccc(O)cc1`, the result in experiment [1] and in experiment [2] was inactive.
Take `COC(=O)/C=C/c1ccc(O[C@@H]2O[C@H](CO)[C@@H](O)[C@H](O)[C@H]2O)c(O)c1`: the Trolox equivalent antioxidant capacity (TEAC) in experiment [1] amounted to 0.89 mM. The IC50 in experiment [2] amounted to 486.2 µg/mL (≈ 1360 µM).
For `O=c1c(O)c(-c2ccc(O)c(O)c2)oc2cc(O)cc(O)c12` [QUERCETIN], the Activity amounted to 4.26 mM in experiment [1] and 87% in experiment [3]. In addition, the IC50 in experiment [2] is 24.4 µg/mL (≈ 80.7 µM).
With `OC[C@H]1O[C@@H](OCCc2ccccc2)[C@H](O)[C@@H](O)[C@@H]1O`, the outcome in experiment [1] and in experiment [2] was inactive.
`Cc1c(C)c2c(c(C)c1O)CC[C@@](C)(CCC[C@H](C)CCC[C@H](C)CCCC(C)C)O2` [ALPHA-TOCOPHEROL]: the IC50 in experiment [2] was 106.9 µg/mL (≈ 248 µM). Moreover, the Activity in experiment [3] came to 87%.
In the case of `COC(=O)/C=C/c1cc(O)cc(O[C@@H]2O[C@H](CO)[C@@H](O)[C@H](O)[C@H]2O)c1`, the Trolox equivalent antioxidant capacity (TEAC) in experiment [1] amounted to 0.35 mM. Further, the IC50 in experiment [2] was 630.8 µg/mL (≈ 1770 µM).
Regarding `O=C(O[C@@H]1O[C@H](CO)[C@@H](O)[C@H](O)[C@H]1O)c1ccc(O[C@@H]2O[C@H](CO)[C@@H](O)[C@H](O)[C@H]2O)cc1`, the Trolox equivalent antioxidant capacity (TEAC) in experiment [1] was 0.28 mM. Moreover, in experiment [2], the IC50 was found to be 735.4 µg/mL (≈ 1590 µM).
With `C[C@@H]1O[C@@H](Oc2cc(O)c3c(=O)c(O[C@@H]4O[C@H](CO)[C@@H](O)[C@H](O)[C@H]4O)c(-c4ccc(O[C@@H]5O[C@H](CO)[C@@H](O)[C@H](O)[C@H]5O)c(O)c4)oc3c2)[C@H](O)[C@H](O)[C@H]1O` [MORICANDIN], the Trolox equivalent antioxidant capacity (TEAC) in experiment [1] came out at 1.23 mM. In addition, the IC50 in experiment [2] amounted to 48.1 µg/mL (≈ 62.3 µM). In experiment [3], the Activity amounted to 60%.
In the same order, the values of `O=C(/C=C/c1ccc(O)c(O)c1)O[C@@H]1O[C@H](CO)[C@@H](O)[C@H](O)[C@H]1O` are 1.91 mM, 33.5 µg/mL (≈ 97.9 µM) and 72%.
